Data reported in ChEMBL document CHEMBL1649328, “Assessment of pandemic and seasonal influenza A (H1N1) virus susceptibility to neuraminidase inhibitors in three enzyme activity inhibition assays” (Antimicrob Agents Chemother, 2010).

Tests used:
[1] = tested on: Influenza A virus; test: Ratio of IC50 for influenza A (A/Singapore/57/2009 (H1N1)) virus harboring neuraminidase H275Y mutant to IC50 for influenza A (A/Washington/29/2009 (H1N1)) virus expressing wild type enzyme by fetuin substrate based colorimetric assay; type: functional
Summary of the method: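 Colorimetric NA inhibition using a virus dilution that gave 0.4–0.8 OD549. Virus preincubated 1 h at 37°C with half-log inhibitor dilutions (0.03–1,000 nM final) in MES/CaCl2 pH 6.0 buffer. Fetuin (5.5 mg/ml final) then added for 18 h at 37°C. Released sialic acid detected by periodate oxidation and thiobarbituric acid, butanol extraction, read at 549 nm. IC50 curve-fitted, ≥2 experiments. Ratio is variant IC50 over wild-type reference IC50.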

[2] = tested on: Influenza A virus; test: Antiviral activity against influenza A (A/Hong Kong/2369/2009 (H1N1)) virus harboring neuraminidase H275Y mutant after 30 mins by NA-star substrate based chemiluminescent assay; type: functional, organism-based
Summary of the method: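 Titrated virus in NA-Star buffer (26 mM MES, 4 mM CaCl2, pH 6.0) was preincubated with ten half-log inhibitor dilutions (0.03–1,000 nM final) for 30 min at 37°C, then with substrate for 30 min at room temperature. Accelerator solution was added and luminescence read for 0.1 s. IC50 came from a Vmax·[1−x/(K+x)] fit, mean of ≥3 experiments.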

[3] = tested on: Influenza A virus; test: Antiviral activity against influenza A (A/Montana/02/2009 (H1N1)) virus harboring neuraminidase H275Y mutant after 30 mins by MUNANA substrate based fluorometric assay; type: functional, organism-based
Summary of the method: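 Fluorometric NA inhibition with MUNANA (100 μM final). Titrated virus in NA-Star buffer (26 mM MES, 4 mM CaCl2, pH 6.0) was preincubated with ten half-log inhibitor dilutions (0.03–1,000 nM final) for 30 min at 37°C, then with substrate for 30 min at 37°C. The reaction was stopped with 0.1 M glycine in 25% ethanol, pH 10.7, and 4-methylumbelliferone was read at ex 365/em 450 nm. IC50 came from a Vmax·[1−x/(K+x)] fit, mean of ≥3 experiments.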

[4] = tested on: Influenza A virus; test: Antiviral activity against influenza A (A/Montana/02/2009 (H1N1)) virus harboring neuraminidase H275Y mutant after 16 to 18 hrs by fetuin substrate based colorimetric assay; type: functional, organism-based
Summary of the method: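 Colorimetric NA inhibition with fetuin substrate. Virus was diluted in NA-Star buffer (26 mM MES, 4 mM CaCl2, pH 6.0) to give OD549 of 0.4–0.8 after 18 h. It was preincubated with ten half-log inhibitor dilutions (0.03–1,000 nM final) for 1 h at 37°C, then with fetuin (5.5 mg/ml final) for 16–18 h at 37°C. Released sialic acid was read at 549 nm after periodate/TBA reaction and butanol extraction. IC50 came from a Vmax·[1−x/(K+x)] fit, mean of ≥2 experiments.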

[5] = tested on: Influenza A virus; test: Ratio of IC50 for influenza A (A/North Carolina/02/2009 (H1N1)) virus harboring neuraminidase H275Y mutant to IC50 for influenza A (A/Washington/10/2008 (H1N1)) virus expressing wild type enzyme expressing wild type enzyme by NA-star substrate based chemiluminescent assay; type: functional
[6] = tested on: Influenza A virus; test: Ratio of IC50 for influenza A (A/Osaka/180/2009 (H1N1)) virus harboring neuraminidase H275Y mutant to IC50 for influenza A (A/Washington/29/2009 (H1N1)) virus expressing wild type enzyme by NA-star substrate based chemiluminescent assay; type: functional
[7] = tested on: Influenza A virus; test: Ratio of IC50 for influenza A (A/Washington/29/2009 (H1N1)) virus harboring neuraminidase H275Y mutant to IC50 for influenza A (A/Washington/29/2009 (H1N1)) virus expressing wild type enzyme by MUNANA substrate based fluorometric assay; type: functional
Summary of the method: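 Fluorometric NA inhibition in MES/CaCl2 buffer, pH 6.0. Virus preincubated 30 min at 37°C with ten half-log inhibitor dilutions (0.03–1,000 nM final), then MUNANA (100 μM final) added for 30 min at 37°C. Stopped with 0.1 M glycine in 25% ethanol, pH 10.7. Read at ex 365/em 450 nm. IC50 curve-fitted, mean of ≥3 experiments. Ratio is variant IC50 over wild-type reference IC50.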

[8] = tested on: Influenza A virus; test: Ratio of IC50 for influenza A (A/North Carolina/01/2009 (H1N1)) virus harboring neuraminidase H275Y mutant to IC50 for influenza A (A/Washington/29/2009 (H1N1)) virus expressing wild type enzyme by fetuin substrate based colorimetric assay; type: functional
[9] = tested on: Influenza A virus; test: Ratio of IC50 for influenza A (A/Hong Kong/2369/2009 (H1N1)) virus harboring neuraminidase H275Y mutant to IC50 for influenza A (A/Washington/29/2009 (H1N1)) virus expressing wild type enzyme by fetuin substrate based colorimetric assay; type: functional

Compound | Ratio IC50 [1] | IC50 [2] | IC50 [3] | IC50 [4] | Ratio IC50 [5] | Ratio IC50 [6] | Ratio IC50 [7] | Ratio IC50 [8] | Ratio IC50 [9]
C/C=C\[C@@H]1C[C@H](C(=O)O)N[C@H]1[C@@H](NC(C)=O)[C@](C)(CCC)OC | 1 | 1.09 nM | 2.6 nM | 1.89 nM | 1 | 3 | 3 | 2 | 3
CCC(CC)[C@H](NC(C)=O)[C@@H]1[C@H](O)[C@@H](C(=O)O)C[C@H]1NC(=N)N [PERAMIVIR ANHYDROUS] | 173 | 9.24 nM | 197 nM | 83.4 nM | 1 | 93 | 751 | 140 | 330
